Laboratory results published in ChEMBL document CHEMBL3102784, “Salicylanilide diethyl phosphates: synthesis, antimicrobial activity and cytotoxicity” (Bioorg Med Chem, 2014).
Activity calls are given as the source filed them.

Assays:
Candida albicans [1] = experiment: Antifungal activity against Candida albicans ATCC 44859 after 24 hrs by broth microdilution method; format: functional; conditions: ATCC 44859, 24 h
Method in brief: (§1)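 Broth microdilution in RPMI 1640 with glutamine, fluconazole as reference. For yeasts, MIC is ≥80% growth reduction (IC80) versus control. For filamentous fungi, the value is expressed as IC50. Readings at 24 and 48 h.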

[2] = system: Mycobacterium tuberculosis; experiment: Antimycobacterial activity against Mycobacterium tuberculosis H37Rv My 331/88 after 14 days; format: functional; conditions: H37Rv My 331/88, 336 h
Method in brief: (§2)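 Micromethod MIC in Šula's semisynthetic medium at 37 °C. Compounds added in DMSO at 1000 down to 0.032 µmol/L. Isoniazid standard in sterile water at 0.5–250 µmol/L. Inocula: H37Rv 10^3, M. avium 10^5, M. kansasii 10^4. Read at 14 and 21 d, plus 7 d for M. kansasii.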

Candida albicans [3] = experiment: Antifungal activity against Candida albicans ATCC 44859 after 48 hrs by broth microdilution method; format: functional; conditions: ATCC 44859, 48 h; method in brief: as §1
Pichia kudriavzevii [4] = experiment: Antifungal activity against Candida krusei E28 after 48 hrs by broth microdilution method; format: functional; conditions: E28, 48 h; method in brief: as §1
Staphylococcus aureus [5] = experiment: Antibacterial activity against methicillin-resistant Staphylococcus aureus H 5996/08 after 48 hrs by broth microdilution method; format: functional; conditions: H 5996/08, 48 h
Method in brief: (§3)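 Broth microdilution in Mueller–Hinton broth, compounds dissolved in DMSO, tested over a dilution series from 500 downward. MIC taken as ≥95% growth reduction (IC95) versus drug-free control. Benzylpenicillin comparator. Readings at 24 and 48 h.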

[6] = system: Staphylococcus epidermidis; experiment: Antibacterial activity against Staphylococcus epidermidis H 6966/08 after 24 hrs by broth microdilution method; format: functional; conditions: H 6966/08, 24 h; method in brief: as §3
Mycobacterium kansasii [7] = experiment: Antimycobacterial activity against Mycobacterium kansasii 6509/96 after 14 days; format: functional; conditions: 6509/96, 336 h; method in brief: as §2
Mycobacterium kansasii [8] = experiment: Antimycobacterial activity against Mycobacterium kansasii My 235/80 after 21 days; format: functional; conditions: My 235/80, 504 h; method in brief: as §2
Pichia kudriavzevii [9] = experiment: Antifungal activity against Candida krusei E28 after 24 hrs by broth microdilution method; format: functional; conditions: E28, 24 h; method in brief: as §1
Nakaseomyces glabratus = experiment: Antifungal activity against Candida glabrata 20/I at 500 micromol/L after 24 to 48 hrs by broth microdilution method; format: functional, organism-based; method in brief: as §1
Pseudomonas aeruginosa = experiment: Antibacterial activity against Pseudomonas aeruginosa CCM 1961 at 500 micromol/L after 24 to 48 hrs by broth microdilution method; format: functional, organism-based; method in brief: as §3
[10] = system: Staphylococcus epidermidis; experiment: Antibacterial activity against Staphylococcus epidermidis H 6966/08 after 48 hrs by broth microdilution method; format: functional; conditions: H 6966/08, 48 h; method in brief: as §3
Lichtheimia corymbifera [11] = experiment: Antifungal activity against Absidia corymbifera 272 after 48 hrs by broth microdilution method; format: functional; conditions: Lichtheimia corymbifera, 272, 48 h; method in brief: as §1
[12] = system: Mycobacterium tuberculosis; experiment: Antimycobacterial activity against Mycobacterium tuberculosis H37Rv My 331/88 after 21 days; format: functional; conditions: H37Rv My 331/88, 504 h; method in brief: as §2
Mycobacterium kansasii [13] = experiment: Antimycobacterial activity against Mycobacterium kansasii My 235/80 after 14 days; format: functional; conditions: My 235/80, 336 h; method in brief: as §2
Mycobacterium kansasii [14] = experiment: Antimycobacterial activity against Mycobacterium kansasii 6509/96 after 7 days; format: functional; conditions: 6509/96, 168 h; method in brief: as §2
Aspergillus fumigatus [15] = experiment: Antifungal activity against Aspergillus fumigatus 231 after 48 hrs by broth microdilution method; format: functional; conditions: Aspergillus fumigatus, 231, 48 h; method in brief: as §1
HepG2 = experiment: Cytotoxicity against human HepG2 cells after 24 hrs by CellTiter assay; format: cell-based; conditions: HepG2, 24 h
Method in brief: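 HepG2 cells (passage 27–33) in MEM with 10% FBS, L-glutamine and NEAA, seeded at 1×10^4 per well. Treated next day with compounds at 0.1–100 µM (or 0.1–25 µmol/L), triplicates, <1% DMSO, for 24 h at 37 °C, 5% CO2. MTS reagent added for 2 h, absorbance read at 490 nm. IC50 taken against untreated (100%) and 10% DMSO (0%) controls.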

Staphylococcus aureus [16] = experiment: Antibacterial activity against methicillin-resistant Staphylococcus aureus H 5996/08 after 24 hrs by broth microdilution method; format: functional; conditions: H 5996/08, 24 h; method in brief: as §3
Enterococcus sp. = experiment: Antibacterial activity against Enterococcus sp. J 14365/08 at 500 micromol/L after 24 to 48 hrs by broth microdilution method; format: functional, organism-based; method in brief: as §3
Staphylococcus aureus [17] = experiment: Antibacterial activity against Staphylococcus aureus CCM 4516/08 after 24 hrs by broth microdilution method; format: functional; conditions: CCM 4516/08, 24 h; method in brief: as §3
Staphylococcus aureus [18] = experiment: Antibacterial activity against Staphylococcus aureus CCM 4516/08 after 48 hrs by broth microdilution method; format: functional; conditions: CCM 4516/08, 48 h; method in brief: as §3
Klebsiella pneumoniae [19] = experiment: Antibacterial activity against Klebsiella pneumoniae D 11750/08 at 500 micromol/L after 24 to 48 hrs by broth microdilution method; format: functional, organism-based; method in brief: as §3
Klebsiella pneumoniae [20] = experiment: Antibacterial activity against ESBL-positive Klebsiella pneumoniae J 14368/08 at 500 micromol/L after 24 to 48 hrs by broth microdilution method; format: functional, organism-based; method in brief: as §3
Escherichia coli = experiment: Antibacterial activity against Escherichia coli CCM 4517 at 500 micromol/L after 24 to 48 hrs by broth microdilution method; format: functional, organism-based; method in brief: as §3
Mycobacterium kansasii [21] = experiment: Antimycobacterial activity against Mycobacterium kansasii My 235/80 after 7 days; format: functional; conditions: My 235/80, 168 h; method in brief: as §2
[22] = system: Trichophyton mentagrophytes; experiment: Antifungal activity against Trichophyton mentagrophytes 445 after 72 hrs by broth microdilution method; format: functional; conditions: Trichophyton mentagrophytes, 445, 72 h
Method in brief: (§4)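 Filamentous dermatophyte tested by broth microdilution in RPMI 1640 with glutamine, fluconazole as reference. Value expressed as IC50 relative to growth control. Read at 72 and 120 h.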

Mycobacterium avium [23] = experiment: Antimycobacterial activity against isoniazid, rifampicin, ethambutol and ofloxacin-resistant Mycobacterium avium My 330/88 after 14 days; format: functional; conditions: My 330/88, 336 h; method in brief: as §2
Lichtheimia corymbifera [24] = experiment: Antifungal activity against Absidia corymbifera 272 after 24 hrs by broth microdilution method; format: functional; conditions: Lichtheimia corymbifera, 272, 24 h; method in brief: as §1
Candida tropicalis = experiment: Antifungal activity against Candida tropicalis 156 at 500 micromol/L after 24 to 48 hrs by broth microdilution method; format: functional, organism-based; method in brief: as §1
[25] = system: Trichophyton mentagrophytes; experiment: Antifungal activity against Trichophyton mentagrophytes 445 after 120 hrs by broth microdilution method; format: functional; conditions: Trichophyton mentagrophytes, 445, 120 h; method in brief: as §4
Mycobacterium kansasii [26] = experiment: Antimycobacterial activity against Mycobacterium kansasii 6509/96 after 21 days; format: functional; conditions: 6509/96, 504 h; method in brief: as §2
Trichosporon asahii [27] = experiment: Antifungal activity against Trichosporon asahii 1188 after 48 hrs by broth microdilution method; format: functional; conditions: Trichosporon asahii, 1188, 48 h; method in brief: as §1
Aspergillus fumigatus [28] = experiment: Antifungal activity against Aspergillus fumigatus 231 after 24 hrs by broth microdilution method; format: functional; conditions: Aspergillus fumigatus, 231, 24 h; method in brief: as §1
Trichosporon asahii [29] = experiment: Antifungal activity against Trichosporon asahii 1188 after 24 hrs by broth microdilution method; format: functional; conditions: Trichosporon asahii, 1188, 24 h; method in brief: as §1
Mycobacterium avium [30] = experiment: Antimycobacterial activity against isoniazid, rifampicin, ethambutol and ofloxacin-resistant Mycobacterium avium My 330/88 after 21 days; format: functional; conditions: My 330/88, 504 h; method in brief: as §2

CCOP(=O)(OCC)Oc1ccc(Cl)cc1C(=O)Nc1cccc(F)c1
8 µM: MIC [2] | MIC [12]
500 µM: MIC95 [10] | MIC95 (Staphylococcus aureus [16]) | MIC95 (Staphylococcus aureus [18])
17.2 µM: IC50 (HepG2)
62.5 µM: MIC50 [22] | MIC50 [25]
250 µM: MIC95 [6]
> 500 µM: MIC80 (Candida albicans [1]) | MIC80 (Candida albicans [3]) | MIC80 (Pichia kudriavzevii [4]) | MIC95 (Staphylococcus aureus [5]) | MIC80 (Pichia kudriavzevii [9]) | MIC50 (Lichtheimia corymbifera [11]) | MIC50 (Aspergillus fumigatus [15]) | MIC50 (Lichtheimia corymbifera [24]) | MIC80 (Trichosporon asahii [27]) | MIC50 (Aspergillus fumigatus [28]) | MIC80 (Trichosporon asahii [29])
16 µM: MIC (Mycobacterium kansasii [14]) | MIC (Mycobacterium kansasii [21])
125 µM: MIC95 (Staphylococcus aureus [17])
32 µM: MIC (Mycobacterium kansasii [7]) | MIC (Mycobacterium kansasii [8]) | MIC (Mycobacterium kansasii [13]) | MIC (Mycobacterium avium [23]) | MIC (Mycobacterium kansasii [26]) | MIC (Mycobacterium avium [30])
inactive: Activity (Nakaseomyces glabratus) | Activity (Pseudomonas aeruginosa) | Activity (Enterococcus sp.) | Activity (Klebsiella pneumoniae [19]) | Activity (Klebsiella pneumoniae [20]) | Activity (Escherichia coli) | Activity (Candida tropicalis)

CCOP(=O)(OCC)Oc1cc(Cl)ccc1C(=O)Nc1cccc(F)c1
125 µM: MIC95 (Staphylococcus aureus [17])
inactive: Activity (Nakaseomyces glabratus) | Activity (Pseudomonas aeruginosa) | Activity (Enterococcus sp.) | Activity (Klebsiella pneumoniae [19]) | Activity (Klebsiella pneumoniae [20]) | Activity (Escherichia coli) | Activity (Candida tropicalis)
16 µM: MIC (Mycobacterium kansasii [7]) | MIC (Mycobacterium kansasii [8]) | MIC (Mycobacterium kansasii [13]) | MIC (Mycobacterium avium [23]) | MIC (Mycobacterium kansasii [26]) | MIC (Mycobacterium avium [30])
8 µM: MIC [2] | MIC [12] | MIC (Mycobacterium kansasii [14]) | MIC (Mycobacterium kansasii [21])
500 µM: MIC50 [22] | MIC50 [25]
> 500 µM: MIC80 (Candida albicans [1]) | MIC80 (Candida albicans [3]) | MIC80 (Pichia kudriavzevii [4]) | MIC80 (Pichia kudriavzevii [9]) | MIC50 (Lichtheimia corymbifera [11]) | MIC50 (Aspergillus fumigatus [15]) | MIC50 (Lichtheimia corymbifera [24]) | MIC80 (Trichosporon asahii [27]) | MIC50 (Aspergillus fumigatus [28]) | MIC80 (Trichosporon asahii [29])
250 µM: MIC95 (Staphylococcus aureus [5]) | MIC95 [6] | MIC95 [10] | MIC95 (Staphylococcus aureus [16]) | MIC95 (Staphylococcus aureus [18])
11.2 µM: IC50 (HepG2)
